Data reported in ChEMBL document CHEMBL3627681, “Synthesis and biological evaluation of 1,3-diaryl pyrazole derivatives as potential antibacterial and anti-inflammatory agents” (2015).
≈ marks a conversion by molar mass, not a printed value.

test system: Staphylococcus aureus; test: Antibacterial activity against Staphylococcus aureus 503 after 24 hrs by two-fold serial dilution method; assay type: functional; details: Staphylococcus aureus, 503, 24 h
Procedure, shortened: (§1)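 Broth microdilution in Mueller-Hinton broth. Bacteria grown to mid-log phase, diluted 1000-fold, and inoculated at 10⁵ CFU/mL. Test compounds in DMSO, final DMSO not above 0.05%, final concentrations 64-0.5 µg/mL. Incubation 24 h at 37 °C, growth read as absorbance at 650 nm. MIC taken as the lowest concentration giving complete growth inhibition. Run three times.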

With `COc1c(N2C[C@@H]3CCCN[C@@H]3C2)c(F)cc2c(=O)c(C(=O)O)cn(C3CC3)c12` [MOXIFLOXACIN] as the compound, how does the MIC read?
Its MIC is 2 µg/mL (≈ 4.98 µM).

test system: Candida albicans; test: Antifungal activity against Candida albicans 7535 by two-fold serial dilution method; assay type: functional; details: not given

`OC(Cn1cncn1)(Cn1cncn1)c1ccc(F)cc1F` [FLUCONAZOLE] was tested. Which MIC did it give?
Its MIC is 1 µg/mL (≈ 3.27 µM).

For `COc1c(N2C[C@@H]3CCCN[C@@H]3C2)c(F)cc2c(=O)c(C(=O)O)cn(C3CC3)c12` [MOXIFLOXACIN], which MIC is on record?
The MIC was 0.5 µg/mL (≈ 1.25 µM).

Which MIC does the source give for `CCC(C)n1ncn(-c2ccc(N3CCN(c4ccc(OCC5COC(Cn6cncn6)(c6ccc(Cl)cc6Cl)O5)cc4)CC3)cc2)c1=O` (centres undefined) [ITRACONAZOLE] here?
Its MIC is 0.06 µg/mL (≈ 0.085 µM).

test system: Staphylococcus aureus; test: Antibacterial activity against methicillin-resistant Staphylococcus aureus CCARM 3506 after 24 hrs by two-fold serial dilution method; assay type: functional; details: CCARM 3506, 24 h; procedure, shortened: as §1

For `Cc1onc(-c2ccccc2)c1C(=O)N[C@@H]1C(=O)N2[C@@H]1SC(C)(C)[C@@H]2C(=O)O` [OXACILLIN], which MIC is on record?
Its MIC is greater than 64 µg/mL.

With `CCn1cc(C(=O)O)c(=O)c2cc(F)c(N3CCNCC3)cc21` [NORFLOXACIN] as the compound, how does the MIC read?
The MIC was 4 µg/mL (≈ 12.5 µM).

test system: Staphylococcus aureus; test: Antibacterial activity against quinolone-resistant Staphylococcus aureus CCARM 3519 after 24 hrs by two-fold serial dilution method; assay type: functional; details: CCARM 3519, 24 h; procedure, shortened: as §1

For `Cc1onc(-c2ccccc2)c1C(=O)N[C@@H]1C(=O)N2[C@@H]1SC(C)(C)[C@@H]2C(=O)O` [OXACILLIN], which MIC is on record?
The MIC was 1 µg/mL (≈ 2.49 µM).

Which MIC does the source give for `CCn1cc(C(=O)O)c(=O)c2cc(F)c(N3CCNCC3)cc21` [NORFLOXACIN] here?
The MIC was greater than 64 µg/mL.

`COc1c(N2C[C@@H]3CCCN[C@@H]3C2)c(F)cc2c(=O)c(C(=O)O)cn(C3CC3)c12` [MOXIFLOXACIN] was tested. Which MIC did it give?
The MIC was 4 µg/mL (≈ 9.96 µM).

test system: Staphylococcus aureus; test: Antibacterial activity against methicillin-resistant Staphylococcus aureus CCARM 3167 after 24 hrs by two-fold serial dilution method; assay type: functional; details: CCARM 3167, 24 h; procedure, shortened: as §1

For `Cc1onc(-c2ccccc2)c1C(=O)N[C@@H]1C(=O)N2[C@@H]1SC(C)(C)[C@@H]2C(=O)O` [OXACILLIN], which MIC is on record?
Its MIC is greater than 64 µg/mL.

With `CCn1cc(C(=O)O)c(=O)c2cc(F)c(N3CCNCC3)cc21` [NORFLOXACIN] as the compound, how does the MIC read?
Its MIC is 8 µg/mL (≈ 25.1 µM).

test system: Pseudomonas aeruginosa; test: Antibacterial activity against Pseudomonas aeruginosa 2004 after 24 hrs by two-fold serial dilution method; assay type: functional; details: Pseudomonas aeruginosa, 2004, 24 h
Procedure, shortened: (§2)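 Broth microdilution in Mueller-Hinton broth over final concentrations of 64–0.5. Bacteria were grown to mid-log phase and diluted 1000-fold, then inoculated at 10⁵ CFU/mL. Compounds were dissolved in DMSO, with final DMSO at most 0.05%. Plates were incubated 24 h at 37 °C and growth read as absorbance at 650 nm. MIC is the concentration giving complete growth inhibition. Three independent runs.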

For `COc1c(N2C[C@@H]3CCCN[C@@H]3C2)c(F)cc2c(=O)c(C(=O)O)cn(C3CC3)c12` [MOXIFLOXACIN], which MIC is on record?
Its MIC is 2 µg/mL (≈ 4.98 µM).

test system: Salmonella typhimurium; test: Antibacterial activity against Salmonella typhimurium 2421 after 24 hrs by two-fold serial dilution method; assay type: functional, Salmonella enterica subsp. enterica serovar Typhimurium; details: Salmonella enterica, 2421, 24 h; procedure, shortened: as §2

How did the MIC turn out when `COc1c(N2C[C@@H]3CCCN[C@@H]3C2)c(F)cc2c(=O)c(C(=O)O)cn(C3CC3)c12` [MOXIFLOXACIN] was run?
The MIC was 0.5 µg/mL (≈ 1.25 µM).

test system: Staphylococcus aureus; test: Antibacterial activity against quinolone-resistant Staphylococcus aureus CCARM 3505 after 24 hrs by two-fold serial dilution method; assay type: functional; details: CCARM 3505, 24 h; procedure, shortened: as §1

With `Cc1onc(-c2ccccc2)c1C(=O)N[C@@H]1C(=O)N2[C@@H]1SC(C)(C)[C@@H]2C(=O)O` [OXACILLIN] as the compound, how does the MIC read?
Its MIC is 1 µg/mL (≈ 2.49 µM).

`CCn1cc(C(=O)O)c(=O)c2cc(F)c(N3CCNCC3)cc21` [NORFLOXACIN] was tested. Which MIC did it give?
The MIC was greater than 64 µg/mL.

test system: Mus musculus; test: Antiinflammatory activity in mouse assessed as inhibition of xylene-induced ear edema at 50 mg/kg, ip administered 30 mins before xylene challenge relative to control; assay type: functional; details: not given
Procedure, shortened: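 Mice received compound freshly dissolved in DMSO, 50 mg/kg ip at 0.05 mL/20 g body weight; vehicle controls got DMSO alone. After 30 min, 20 µL xylene was applied to the right ear. After a further 30 min, 7 mm plugs were cut from treated and untreated ears and edema taken as their weight difference. Result is % edema reduction versus vehicle controls.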

Which inhibition in vivo at 50 mg/kg does the source give for `CC(C)Cc1ccc(C(C)C(=O)O)cc1` (centres undefined) [IBUPROFEN] here?
Its inhibition in vivo at 50 mg/kg is 29.6%.

test system: Streptococcus mutans; test: Antibacterial activity against Streptococcus mutans 3065 after 24 hrs by two-fold serial dilution method; assay type: functional; details: Streptococcus mutans, 3065, 24 h; procedure, shortened: as §2

`COc1c(N2C[C@@H]3CCCN[C@@H]3C2)c(F)cc2c(=O)c(C(=O)O)cn(C3CC3)c12` [MOXIFLOXACIN] was tested. Which MIC did it give?
Its MIC is 0.25 µg/mL (≈ 0.623 µM).

test system: Staphylococcus aureus; test: Antibacterial activity against Staphylococcus aureus RN4220 after 24 hrs by two-fold serial dilution method; assay type: functional; details: RN4220, 24 h; procedure, shortened: as §1

How did the MIC turn out when `COc1c(N2C[C@@H]3CCCN[C@@H]3C2)c(F)cc2c(=O)c(C(=O)O)cn(C3CC3)c12` [MOXIFLOXACIN] was run?
Its MIC is 0.25 µg/mL (≈ 0.623 µM).

test system: Escherichia coli; test: Antibacterial activity against Escherichia coli CCARM 1356 after 24 hrs by two-fold serial dilution method; assay type: functional; details: CCARM 1356, 24 h; procedure, shortened: as §2

For `COc1c(N2C[C@@H]3CCCN[C@@H]3C2)c(F)cc2c(=O)c(C(=O)O)cn(C3CC3)c12` [MOXIFLOXACIN], which MIC is on record?
Its MIC is 128 µg/mL (≈ 319 µM).
